Source: PubChem BioAssay
MLL AF4-AF9 inh = inhibitors of AF4 peptide binding to AF9, primary screen, biochemical, AlphaScreen, biotin-AF4 peptide, FLAG-AF9, single point; Protein AF-9 (Homo sapiens), P42568; inhibition, % at 10 µM; actives 0.47% (n = 350,000); AID 651704, 2012;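 active means every replicate reaching a set inhibition limit, whatever the replicate mean, cut at about 25% in these data; inconclusive means mean inhibition reaches that limit but some replicates miss it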;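 further: 0% = plate neutral control median and 100% = total signal loss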
RAD54 branch = inhibitors of human RAD54 branch migration, primary screen, biochemical, fluorescence, single point | RAD54 Holliday junction branch migration, FAM/BHQ fluorescence | AID 602329, 2012 | actives 0.14% (n = 360,000) | DNA repair and recombination protein RAD54-like (Homo sapiens), Q92698 | inhibition, % at 10.4 µM;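 active means mean normalized replicate activity at least 40 and at least half of replicates scoring 40 or more; inconclusive means only one of the two criteria met; inactive means mean below 40 and under half of replicates reaching 40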;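 further: 0% = median of neutral control wells and 100% = median of positive control wells; inhibitors cause a drop in the FAM fluorescence signal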
dFosB act = activators of delta FosB homodimer, primary screen, biochemical, fluorescence polarization, TAMRA-CDK5 oligo, single point; purified delta FosB; percent of positive-control signal above neutral wells; activation, % at 25 µM; actives 0.99% (n = 340,000); AID 493131, 2011;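 active means mean activation above about 17%, with every replicate also reaching it, limit read from the data, passing the limit was not always enough; inconclusive means only one of the two conditions met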
Target sequence (P13346 whole entry, looked up): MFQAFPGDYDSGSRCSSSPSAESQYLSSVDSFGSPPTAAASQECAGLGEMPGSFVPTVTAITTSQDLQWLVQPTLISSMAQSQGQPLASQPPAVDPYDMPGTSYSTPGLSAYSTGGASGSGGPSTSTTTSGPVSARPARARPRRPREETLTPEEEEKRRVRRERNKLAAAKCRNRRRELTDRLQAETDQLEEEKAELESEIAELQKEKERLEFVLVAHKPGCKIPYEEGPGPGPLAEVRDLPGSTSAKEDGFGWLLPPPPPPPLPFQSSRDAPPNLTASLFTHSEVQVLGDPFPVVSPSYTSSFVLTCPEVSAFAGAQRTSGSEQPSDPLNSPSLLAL
S100A4 MyoIIA = inhibitors of S100A4-myosin IIA peptide binding, primary screen, biochemical, fluorescence polarization, TAMRA-MyoIIA peptide | Protein S100-A4 (Homo sapiens), P26447 | inhibition, % at 10.7 µM | actives 0.14% (n = 360,000);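 active means mean inhibition of at least 70% across replicates, with every replicate also reaching that level; inconclusive means mean inhibition reaches 70% but some replicates fall short; inactive means mean inhibition below 70%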
Target sequence (P26447 whole entry, looked up): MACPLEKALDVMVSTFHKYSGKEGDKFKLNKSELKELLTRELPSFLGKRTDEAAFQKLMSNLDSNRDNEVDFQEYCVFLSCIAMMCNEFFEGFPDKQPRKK
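Material: S100A4 monomer protein / Buffer or medium: 50 mM HEPES pH 7.2, 10 mM CaCl2, 100 mM KCl / Times: 5 min incubation before reading / Benchmarks: neutral control DMSO, positive control TFP / Reagent: labelled myosin peptide probe, 5 nM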
RAD52 inh = RAD52 DNA annealing inhibitors, primary screen, biochemical, FRET, single point, set 2. DNA repair protein RAD52 homolog (Homo sapiens), P43351. recombinant RAD52 DNA annealing, FRET fluorescence. inhibition, % at 18.7 µM. actives 0.46% (n = 360,000);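 active means every replicate showing at least 50% inhibition; inconclusive means mean inhibition at least 50% but not in every replicate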
RAD52 DNA ctr = DNA-binding compounds via dye displacement, dose response, artefact control for RAD52 inhibitor project, biochemical, fluorescence polarization, cherry-pick | AID 652128, 2013 | shares compounds with RAD52 inh | AC50, µM | Salmon sperm DNA/acridine orange FP displacement | actives 8% (n = 1,000);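 active means fitted half-maximal concentration for signal loss at or below twice the highest dose tested, in every separate run, actives reach about 64 µM in these data; inconclusive means runs disagree, or flat partial signal loss, or poor fit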
The depositor's hits bear a star; i = inactive; ? = inconclusive; . = no result given. An excerpt weighted towards active compounds, which were near 1.5% of everything screened.

SMILES | MLL AF4-AF9 inh | RAD54 branch | dFosB act | S100A4 MyoIIA | RAD52 inh | RAD52 DNA ctr
C=C1[C@@H](OC(C)=O)[C@]23C[C@@H]1[C@@H](OC(C)=O)CC2[C@]12C4C[C@H]3[C@H]1N(CC)C[C@]4(C)CC[C@@H]2O (stereo not given in full) | 0.3 | -12.7 | 4.8 | -15.9 | 78.3* | i
O=C(Cc1ccccn1)N1CCCCN2[C@H](CO)[C@H](c3ccc(-c4ccc(F)cc4)cc3)[C@H]2C1 | 0.6 | 1.7 | . | -0.3 | -23.5 | .
O=c1[nH]c2ccccc2n1C1CCN(Cc2ccc(-c3[nH]c4cc5ncnc5cc4nc3-c3ccccc3)cc2)CC1 | 4.3 | . | . | -3.7 | 53.7* | i
O=c1[nH]c2cc(Cl)ccc2n1C1CCN(Cc2ccc(-c3nc4ccccc4nc3-c3ccccc3)cc2)CC1 | 0.1 | . | . | 0.5 | -16.7 | .
CCCCCCCCCCCCCCCC[N+](C)(C)C | -30.3 | 44.3 | ? | 6.3 | 80.1* | ?
Oc1ccc2c3c1O[C@H]1c4[nH]c5c(c4CC4(O)C(C2)N(CC2CC2)CCC314)CC1(O)[C@H]2Cc3ccc(O)c4c3[C@@]1(CCN2CC1CC1)C5O4 (stereo not given in full) | . | . | . | 1.4 | 83.5* | i
ClCCN1CCN(c2ccnc3cc(Cl)ccc23)CC1 | 20.7 | 29.8 | 2.5 | -1.6 | 68.5* | i
CCN1CCN(c2ccc(NC(C)=O)cc2Cl)CC1 | -1.7 | . | 5.7 | 0.1 | -10.0 | .
COc1cc2c3cc1Oc1c(OC)c(OC)cc4c1[C@H](Cc1ccc(cc1)Oc1cc(ccc1O)C[C@H]3N(C)CC2)N(C)CC4 | -21.2 | 16.0 | 13.8 | -0.3 | 58.5* | i
Ic1ccccc1CN[C@@H]1C2CCN(CC2)[C@@H]1C(c1ccccc1)c1ccccc1 | 9.9 | 23.8 | -3.8 | 0.0 | 62.2* | i
O=C(Cc1ccccc1)N1CCCCN2[C@@H](CO)[C@H](c3ccc(C#Cc4ccccc4)cc3)[C@@H]2C1 | 0.6 | -0.7 | . | 0.6 | -19.6 | .
O=C(NC[C@H]1CC[C@@H]2NC[C@@H]2O1)C1CCCC1 | -4.0 | . | . | -7.6 | -2.9 | .
Cc1ccc(-c2cc(-c3ccc(C)cc3)[n+](-c3ccccc3)c(-c3ccc(C)cc3)c2)cc1 | . | 37.7 | -7.5 | . | . | .
Fc1ccccc1CNC1CN2CCC1CC2 (stereo not given) | -4.2 | . | -1.5 | -2.9 | -5.1 | .
COc1cc2c3cc1Oc1cc(ccc1O)C[C@@H]1c4c(cc(OC)c(O)c4Oc4ccc(cc4)C[C@H]3N(C)CC2)CCN1C | ? | 31.3 | 13.1 | -13.6 | 51.8* | i
CC[N+](C)(CC)CCCCOc1ccc2c(c1)C(=O)c1cc(OCCCC[N+](C)(CC)CC)ccc1-2 | 1.2 | 99.5* | 49.4* | 5.5 | 104.7* | 19.3µM*
C[C@]1(O)CCC2C3CC[C@H]4C[C@@H](OC(=O)[C@@H](N)CCCCN)CC[C@]4(C)C3CC[C@@]21C (stereo not given in full) | 14.5 | 60.0* | . | 4.3 | 87.8* | i
CN1CCN(C(=O)CN=[N+]=[N-])CC1 | -0.4 | . | . | -5.3 | 5.3 | .
O=C1CNC[C@H]2[C@@H](c3ccc(Br)cc3)[C@H](CO)N12 | -0.2 | . | . | 2.1 | 13.8 | .
CCCNC(=O)[C@@H]1[C@@H](CO)[C@@H]2Cn3c(cccc3=O)[C@H]1N2CCC | -2.2 | -1.3 | . | 0.5 | -6.5 | .
